SKN-1 block: inhibitors of C. elegans SKN-1. inhibition, % at 21.8 µM. C. elegans VP596 Pgst-4::GFP/RFP ratio, acrylamide-induced, 24 h. actives 0.49% (n = 360,000);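 active = interference check ratio from 0.5 to 1.5 plus GFP to RFP signal ratio inhibition reaching or exceeding a fixed threshold, cut at about 30% in these data, passing the limit was not always enough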
MT1-MMP act inh: blocks activation of human MT1-MMP; GFP/RFP ratio change, % at 20 µM; actives 0.061% (n = 360,000); HT1080 RFP-PRO-GFP cells, GFP/RFP ratio fluorescence, overnight; percent of plate control window, DMSO zero; AID 651647;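 active = GFP/RFP ratio change of at least 30% with cell ATP level not reduced by more than half and red fluorescence within 50% of control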
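Assay system: RFP-PRO-GFP reporter HT1080 cells; read-out basis: GFP/RFP fluorescence ratio; benchmarks: DMSO wells and RFP-L50D-GFP cells; doses: 20 µM single dose, 1% DMSO; schedule: overnight cell settling, then overnight compound exposure, 37 °C, 5% CO2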
Tb MetRS inh: blocks T. brucei methionyl-tRNA synthetase activity; purified T. brucei MetRS, ATP depletion, Kinase-Glo luminescence; inhibition, % at 11.9 µM; actives 0.4% (n = 360,000);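 active = inhibition above a per-plate cutoff of the control wells' mean inhibition plus 3 SD, cut at about 5.5% in these data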
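Measured by: Kinase-Glo luciferase luminescence reporting remaining unconsumed ATP. Material: purified T. brucei MetRS enzyme. Doses: 11.9 µM compound single dose, 0.9% DMSO. Medium: HEPES buffer containing pyrophosphatase, BSA, spermine, DTT. Times: 15 min preincubation, 2 h reaction, all 25 °C. Reagent: methionine, ATP and bulk E. coli tRNA.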
GC-A act: GC-A (human) enzyme activation; actives 0.14% (n = 370,000); AID 1671463; activation, % at 10 µM; HEK293 GC-A cells, cGMP TR-FRET, EC30 ANP; 0% at EC30 ANP, 100% saturating ANP; in the data active = activation above about 40%
NPR2 activator: GC-B (human) receptor activation; AID 1920062; P20594; actives 0.11% (n = 370,000); activation, % at 10 µM; HEK293-GC-B cells, CNP EC30, cGMP TR-FRET; 0% at EC30 CNP, 100% saturating CNP;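 active = activation at 10 µM reaching about 35% in either raw or pattern-adjusted values, limit read from the data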
Target sequence (P20594 whole entry, looked up): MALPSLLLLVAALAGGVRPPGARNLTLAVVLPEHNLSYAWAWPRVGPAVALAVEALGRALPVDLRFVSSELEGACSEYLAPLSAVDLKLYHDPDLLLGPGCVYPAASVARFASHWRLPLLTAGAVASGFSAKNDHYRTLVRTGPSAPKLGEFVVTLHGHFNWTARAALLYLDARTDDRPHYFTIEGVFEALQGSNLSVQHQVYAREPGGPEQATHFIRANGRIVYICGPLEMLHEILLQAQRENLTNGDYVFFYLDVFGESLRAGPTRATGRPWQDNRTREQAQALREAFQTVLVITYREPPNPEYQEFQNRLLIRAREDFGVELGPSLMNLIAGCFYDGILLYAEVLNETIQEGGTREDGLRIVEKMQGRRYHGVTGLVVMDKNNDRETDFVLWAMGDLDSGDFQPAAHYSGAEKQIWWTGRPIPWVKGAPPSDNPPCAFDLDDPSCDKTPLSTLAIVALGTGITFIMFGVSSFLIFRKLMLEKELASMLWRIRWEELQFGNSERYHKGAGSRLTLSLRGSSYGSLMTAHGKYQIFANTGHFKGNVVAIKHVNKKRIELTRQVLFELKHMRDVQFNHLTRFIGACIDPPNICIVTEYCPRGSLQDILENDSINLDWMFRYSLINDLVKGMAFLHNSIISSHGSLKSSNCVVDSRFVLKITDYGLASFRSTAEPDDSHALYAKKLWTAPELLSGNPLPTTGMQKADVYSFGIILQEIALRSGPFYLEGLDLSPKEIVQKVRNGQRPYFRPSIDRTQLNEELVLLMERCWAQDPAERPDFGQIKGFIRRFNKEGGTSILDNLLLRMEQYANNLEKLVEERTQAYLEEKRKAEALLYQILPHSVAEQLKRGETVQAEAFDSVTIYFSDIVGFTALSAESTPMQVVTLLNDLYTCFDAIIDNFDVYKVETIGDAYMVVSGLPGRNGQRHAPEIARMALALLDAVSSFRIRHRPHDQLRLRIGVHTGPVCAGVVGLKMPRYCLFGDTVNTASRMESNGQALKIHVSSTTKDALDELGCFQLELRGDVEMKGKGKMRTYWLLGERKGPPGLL
Bfl-1 A1 inh: inhibitors of the anti-apoptotic protein A1, read as caspase activation; MEF A1-2A-BIM cells, Caspase-Glo 3/7 luminescence, 3 h; percent of clofoctol response, vehicle zero; actives 0.066% (n = 330,000); caspase activation, % (no concentration beside the values);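 active = over half of replicate activation scores above 10%, or exactly half above 10 with the replicate mean above 10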
TbMetRS confirm: Trypanosoma brucei MetRS inhibition confirmed; shares compounds with Tb MetRS inh; T. brucei MetRS enzyme, luminescence (ATP depletion); actives 93% (n = 1,400); inhibition, % at 11.9 µM; AID 624412; in the data active = inhibition above about 7%
Jurkat tox: Jurkat T cell cytotoxicity for MetRS hits; shares compounds with Tb MetRS inh; Jurkat cells viability, ATP luminescence; inhibition, % at 8.3 µM; actives 12% (n = 1,400); AID 624413; in the data active = inhibition above about 15%
TbMetRS FP orth: inhibits T. brucei methionyl tRNA synthetase in orthogonal FP test. shares compounds with Tb MetRS inh. purified T. brucei MetRS, fluorescence polarization. inhibition, % at 11.9 µM. actives 44% (n = 1,400). AID 651607; in the data active = inhibition above about 17%
Large screens that a line does not name were inactive (follow-up assays come after a bar, where shown). This is a sample that favours compounds with a hit; in the whole collection about 1.1% have one here.

CS(=O)(=O)NNC(=O)c1cc2cc3ccccc3nc2s1	none
Clc1cc(Br)ccc1OCCCn1ccnc1	Tb MetRS inh 9.9 | TbMetRS confirm 17 | Jurkat tox inactive | TbMetRS FP orth inactive
C/C(=N/NC(=O)c1ccoc1C)c1cccs1	none (no result: SKN-1 block, MT1-MMP act inh, Tb MetRS inh, Bfl-1 A1 inh)
Cc1ccc(-n2c(SCC(=O)Nc3ccc4c(c3)OCCO4)nnc2-c2cnccn2)cc1	none (no result: SKN-1 block, MT1-MMP act inh, Tb MetRS inh, Bfl-1 A1 inh)
Cc1ccc(OC(=O)CN2C(=O)c3ccccc3C2=O)cc1C	none
COc1ccc(OC)c(C2C(C(=O)c3ccco3)=C(O)C(=O)N2Cc2cccnc2)c1 (stereo not drawn)	none
Fc1ccccc1NC(=S)NN(Cc1ccccc1)c1ccccc1	SKN-1 block 39 (no result: Bfl-1 A1 inh)
CCOC(=O)c1cc(-c2csc(COc3ccc(Cl)cc3)n2)on1	GC-A act 58
c1ccc(-c2noc(CSc3nc4ccccc4o3)n2)cc1	SKN-1 block 44
O=C(CCC(=O)OCc1ccc(Br)cc1)Nc1ccccc1	Tb MetRS inh 6.1 | TbMetRS confirm 14 | Jurkat tox inactive | TbMetRS FP orth inactive
CN(C)CCC(=O)c1ccc(Cl)cc1	GC-A act 62
Cc1ccc(-c2nc3cnccn3c2Nc2ccccc2)o1	NPR2 activator 32
CC1(C)NC(=O)N(CCCOc2ccc(Br)cc2Cl)C1=O	Tb MetRS inh 11 | TbMetRS confirm 24 | Jurkat tox inactive | TbMetRS FP orth 104
CCCCc1c(-c2ccccc2OC)ncn1CCc1cccc(OC)c1	Tb MetRS inh 9.9 (no result: Bfl-1 A1 inh) | TbMetRS confirm 23 | Jurkat tox 36 | TbMetRS FP orth inactive
COc1ccc(Oc2c(Cl)cnn(-c3ccc(C(C)C)c(C)c3)c2=O)cc1	none (no result: SKN-1 block, MT1-MMP act inh, Tb MetRS inh, Bfl-1 A1 inh)
O=C(COC(=O)c1ccc(Br)o1)Nc1cccc(S(=O)(=O)N2CCCCC2)c1	none
COc1cccc(CN[C@@H]2CC[C@@]34CCCN3C(=O)CCC[C@H]4C2)c1	none (no result: SKN-1 block, MT1-MMP act inh, Tb MetRS inh, Bfl-1 A1 inh)
COC(=O)C1CN(Cc2ccccc2)CCS(=O)(=O)N1Cc1cn(Cc2ccc(C)cc2)nn1 (stereo not drawn)	none (no result: SKN-1 block, MT1-MMP act inh, Tb MetRS inh, Bfl-1 A1 inh)
c1ccc2oc(SCc3nc4ccccc4s3)nc2c1	SKN-1 block 45
CCOC(=O)c1cnc2ccc(C(=O)OC)cc2c1NCCc1ccc(OC)c(OC)c1	NPR2 activator 36
CCCCCCCCCCCCCCCC[N+](C)(C)CCl	SKN-1 block 37.6 (no result: Bfl-1 A1 inh)
O=C(CSc1nc2ccccc2nc1N1CCCCC1)NCc1ccc(Cl)cc1Cl	none (no result: SKN-1 block, MT1-MMP act inh, Tb MetRS inh, Bfl-1 A1 inh)
COC(=O)c1cc(-c2ccc(C(C)(C)C)cc2)c(=O)n2c1CCC2	none (no result: SKN-1 block, MT1-MMP act inh, Tb MetRS inh, Bfl-1 A1 inh)
O=C1C(SCCO)=C(SCCO)C(=O)c2ccccc21	GC-A act 50.5
COc1cccc(-c2cccc(NC(=O)C3CCN(CC4CCOC4)CC3)c2)c1 (stereo not drawn)	SKN-1 block 46
CN(C)S(=O)(=O)c1cccc(NC(=O)CSc2nc3ccccc3[nH]2)c1	Tb MetRS inh 6.2 | TbMetRS confirm 12 | Jurkat tox inactive | TbMetRS FP orth inactive
Cc1ccc(-c2nc3cnccn3c2Nc2ccc3c(c2)OCO3)o1	none
O=C(OCC(=O)c1c[nH]c2ccccc12)c1ccc([N+](=O)[O-])s1	Tb MetRS inh 10 | TbMetRS confirm 23 | Jurkat tox inactive | TbMetRS FP orth inactive
COC(=O)C1=C(N)Oc2cc(C)n(CC3CCCO3)c(=O)c2C1c1ccc(Cl)c(Cl)c1 (stereo not drawn)	SKN-1 block 33, Tb MetRS inh 38
COc1ccccc1CCC(=O)Nc1cccc(S(=O)(=O)N2CCCCCC2)c1	Tb MetRS inh 5.7 | TbMetRS confirm 28 | Jurkat tox inactive | TbMetRS FP orth inactive
Cc1nonc1NC(=O)CSc1nc2ccc(Cl)cc2[nH]1	Tb MetRS inh 19 | TbMetRS confirm 33 | Jurkat tox inactive | TbMetRS FP orth 18
CC(O)CN1C(=O)C(CC(=O)Nc2ccc(Cl)cc2)SC1=Nc1ccccc1 (stereo not drawn)	Tb MetRS inh 27 (no result: GC-A act, NPR2 activator) | TbMetRS confirm 53 | Jurkat tox inactive | TbMetRS FP orth 22
CSCCC(NC(=O)c1ccco1)C(=O)OCC(=O)N(Cc1ccccc1)C(C)(C)C (stereo not drawn)	none
CCNC(=S)NNC(=O)CSc1nnc(-c2ccccc2)n1-c1ccc(Cl)cc1	none (no result: SKN-1 block, MT1-MMP act inh, Tb MetRS inh, Bfl-1 A1 inh)
C(=N\n1c2ccccc2c2ccccc21)/c1ccccc1	none
CCS(=O)(=O)N1CCN(c2ccc(Cl)cc2[N+](=O)[O-])CC1	Tb MetRS inh 5.7 | TbMetRS confirm 14 | Jurkat tox inactive | TbMetRS FP orth inactive
O=C(Cc1cccc(Cl)c1)Nc1ccc(Br)cc1	Tb MetRS inh 40 | TbMetRS confirm 61 | Jurkat tox inactive | TbMetRS FP orth 39
CC(OC(=O)CNC(=O)c1ccc(Cl)c([N+](=O)[O-])c1)C(=O)NC1CCCCC1C (stereo not drawn)	Tb MetRS inh 7.2 (no result: Bfl-1 A1 inh) | TbMetRS confirm 26 | Jurkat tox inactive | TbMetRS FP orth inactive
O=C(Cn1c(NCCO)nc2ccccc21)Nc1cccc(S(=O)(=O)N2CCCC2)c1	Tb MetRS inh 11 | TbMetRS confirm 48 | Jurkat tox inactive | TbMetRS FP orth inactive
